Experimental data published in ChEMBL document CHEMBL1122917, “Vinblastin-23-oyl amino acid derivatives: chemistry, physicochemical data, toxicity, and antitumor activities against P388 and L1210 leukemias” (J Med Chem, 1985).

How the values were obtained:
Mus musculus [1] = assay: Percent increase in life span of DBA2 mice after inoculation with L1210 leukemia intravenously at a dose of 70 mg/kg per day; format: functional; details: route intravenous
How it was run: (§1)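 Female DBA2 mice inoculated iv on day 0 with 10^4 L1210 cells; drugs given iv as sulfate salts in physiological saline, mostly once on day 1. %ILS from all deaths and survivors as (T/C × 100) − 100; survivors scored on days 30 and 60.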

Mus musculus [2] = assay: Number of survivors on 30th day at dose 50 mg/kg/day in 10 mice implanted with P388 leukemia cell line; 7/10; format: functional
Mus musculus [3] = assay: Percent increase in life span of DBA2 mice after inoculation with L1210 leukemia intravenously at a dose of 65 mg/kg per day; format: functional; details: route intravenous; how it was run: as §1
Mus musculus [4] = assay: Percent increase in life span at dose 60 mg/kg/day in 10 mice implanted with P388 leukemia cell line; format: functional
How it was run: (§2)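 Female DBA2 mice inoculated iv on day 0 with 10^4 P388 cells; single iv treatment on day 1 with drug as sulfate salt in physiological saline. Survival followed; %ILS from all deaths and survivors as (T/C × 100) − 100, maximal MST 30 days; survivors counted on days 30 and 60. Most experiments confirmed three times.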

Mus musculus [5] = assay: Percent increase in life span of DBA2 mice after inoculation with L1210 leukemia intravenously at a dose of 45 mg/kg per day; format: functional; details: route intravenous; how it was run: as §1
Mus musculus [6] = assay: Number of survivors of DBA2 mice on 60th day after inoculation with L1210 leukemia cell line intravenously at a dose of 60 mg/kg/day; 0/10; format: functional; details: route intravenous
Mus musculus [7] = assay: Number of survivors on 60th day at dose 40 mg/kg/day in 10 mice implanted with P388 leukemia cell line; 4/10; format: functional
Mus musculus [8] = assay: Number of survivors of DBA2 mice on 30th day after inoculation with L1210 leukemia cell line intravenously at a dose of 58 mg/kg/day; 0/10; format: functional; details: route intravenous
Mus musculus [9] = assay: Number of survivors on 60th day at dose 65 mg/kg/day in 7 mice implanted with P388 leukemia cell line for 1,8,15 scheduled days in Exp-2; 0/10; format: functional
Mus musculus [10] = assay: Percent increase in life span at dose 65 mg/kg/day in 7 mice implanted with P388 leukemia cell line for 1,8,15 schedule day in Exp-1; format: functional
Mus musculus [11] = assay: Percent increase in life span at dose 50 mg/kg/day in 10 mice implanted with P388 leukemia cell line; format: functional; how it was run: as §2
Mus musculus [12] = assay: Number of survivors of DBA2 mice on 60th day after inoculation with L1210 leukemia cell line intravenously at a dose of 10 mg/kg/day; 0/10; format: functional; details: route intravenous
Mus musculus [13] = assay: Percent increase in life span at dose 6 mg/kg/day in 7 mice implanted with P388 leukemia cell line for 1,8,15 schedule days from Exp-2; format: functional
Mus musculus [14] = assay: Number of survivors on 30th day at dose 8 mg/kg/day in 10 mice implanted with P388 leukemia cell line; 8/10; format: functional
Mus musculus [15] = assay: Number of survivors on 60th day at dose 7 mg/kg/day in 9 mice implanted with P388 leukemia cell line; 0/9; format: functional
Mus musculus [16] = assay: Percent increase in life span at dose 7 mg/kg/day in 9 mice implanted with P388 leukemia cell line for 1st schedule day; format: functional
Mus musculus [17] = assay: Number of survivors on 30th day at dose 7 mg/kg/day in 10 mice implanted with P388 leukemia cell line; 2/10; format: functional
Mus musculus [18] = assay: Number of survivors of DBA2 mice on 30th day after inoculation with L1210 leukemia cell line intraperitoneally at a dose of 4 mg/kg/day; 0/10; format: functional; details: route intraperitoneal
Mus musculus [19] = assay: Number of survivors on 30th day at dose 3 mg/kg/day in 10 mice implanted with P388 leukemia cell line; 0 /10; format: functional
Mus musculus [20] = assay: Number of survivors of BDF1 mice on 30th day after inoculation with P388 leukemia cell line intraperitoneally at a dose of 2.7 mg/kg/day; 0/11; details: route intraperitoneal
Mus musculus [21] = assay: Number of survivors of DBA2 mice on 60th day after inoculation with L1210 leukemia cell line intraperitoneally at a dose of 0.22 mg/kg/day; 0/10; format: functional; details: route intraperitoneal
Mus musculus [22] = assay: Percent increase in life span of BDF1 mice after inoculation with P388 leukemia intraperitoneally at a dose of 2.7 mg/kg per day; details: P388, ip
Mus musculus [23] = assay: Percent increase in life span of DBA2 mice after inoculation with L1210 leukemia intravenously at a dose of 6.5 mg/kg per day; format: functional; details: route intravenous
Mus musculus [24] = assay: Percent increase in life span of DBA2 mice after inoculation with L1210 leukemia intravenously at a dose of 1.5 mg/kg per day; format: functional; details: route intravenous
Mus musculus [25] = assay: Number of survivors of DBA2 mice on 60th day after inoculation with L1210 leukemia cell line intravenously at a dose of 6.5 mg/kg/day; 0/10; format: functional; details: route intravenous
Mus musculus [26] = assay: Number of survivors of DBA2 mice on 60th day after inoculation with L1210 leukemia cell line intravenously at a dose of 1 mg/kg/day; 0/10; format: functional; details: route intravenous
Mus musculus [27] = assay: Number of survivors of DBA2 mice on 30th day after inoculation with L1210 leukemia cell line intraperitoneally at a dose of 1 mg/kg/day; 0/10; format: functional; details: route intraperitoneal
Mus musculus [28] = assay: Percent increase in life span of DBA2 mice after inoculation with L1210 leukemia intravenously at a dose of 1 mg/kg per day; format: functional; details: route intravenous
Mus musculus [29] = assay: Percent increase in life span at dose 2.5 mg/kg/day in 10 mice implanted with P388 leukemia cell line; format: functional
Mus musculus [30] = assay: Number of survivors on 60th day at dose 2.5 mg/kg/day in 10 mice implanted with P388 leukemia cell line for 1st scheduled day; 0/10; format: functional
Mus musculus [31] = assay: Number of survivors on 30th day at dose 5 mg/kg/day in 10 mice implanted with P388 leukemia cell line; 0/10; format: functional
Mus musculus [32] = assay: Percent increase in life span of BDF1 mice after inoculation with P388 leukemia intraperitoneally at a dose of 2.5 mg/kg per day; details: P388, ip
Mus musculus [33] = assay: Percent increase in life span at dose 2 mg/kg/day in 10 mice implanted with P388 leukemia cell line for 1st scheduled day; format: functional
Mus musculus [34] = assay: Number of survivors of DBA2 mice on 60th day after inoculation with L1210 leukemia cell line intraperitoneally at a dose of 2.5 mg/kg/day; 0/10; format: functional; details: route intraperitoneal
Mus musculus [35] = assay: Number of survivors on 30th day at dose 8 mg/kg/day in 10 mice implanted with P388 leukemia cell line; 0/10; format: functional
Mus musculus [36] = assay: Number of survivors of DBA2 mice on 30th day after inoculation with L1210 leukemia cell line intraperitoneally at a dose of 2.5 mg/kg/day; 0/10; format: functional; details: route intraperitoneal
Mus musculus [37] = assay: Number of survivors on 60th day at dose 2.5 mg/kg/day in 7 mice implanted with P388 leukemia cell line for 1,8,15 scheduled days from Exp-2; 0/11; format: functional
Mus musculus [38] = assay: Percent increase in life span at dose 2 mg/kg/day in 7 mice implanted with P388 leukemia cell line for 1,8,15 scheduled days; format: functional

CCOC(=O)[C@H](Cc1c[nH]c2ccccc12)NC(=O)[C@@]1(O)[C@H](O)[C@]2(CC)C=CCN3CC[C@@]4(c5cc([C@@]6(C(=O)OC)C[C@H]7C[N@](CCc8c6[nH]c6ccccc86)C[C@](O)(CC)C7)c(OC)cc5N(C)[C@@]14C)[C@@H]32
ILS at 70 mg/kg/day (Mus musculus [1]): 61.8% | Survivors (Mus musculus [2]): 7 | ILS at 65 mg/kg/day (Mus musculus [3]): 71% | ILS at 60 mg/kg/day (Mus musculus [4]): > 178% | ILS at 45 mg/kg/day (Mus musculus [5]): 92% | Survivors (Mus musculus [6]): 0 | Survivors (Mus musculus [7]): 4 | Survivors (Mus musculus [8]): 0 | Survivors (Mus musculus [9]): 0 | ILS at 65 mg/kg/day (Mus musculus [10]): 88% | ILS at 50 mg/kg/day (Mus musculus [11]): > 161%

CCOC(=O)[C@@H](NC(=O)[C@@]1(O)[C@H](O)[C@]2(CC)C=CCN3CC[C@@]4(c5cc([C@@]6(C(=O)OC)C[C@H]7C[N@](CCc8c6[nH]c6ccccc86)C[C@](O)(CC)C7)c(OC)cc5N(C)[C@@]14C)[C@@H]32)[C@@H](C)CC
Survivors (Mus musculus [12]): 0 | ILS at 6 mg/kg/day (Mus musculus [13]): 200% | Survivors (Mus musculus [14]): 8 | Survivors (Mus musculus [15]): 0 | ILS at 7 mg/kg/day (Mus musculus [16]): 37% | Survivors (Mus musculus [17]): 2

CC[C@]1(O)C[C@@H]2CN(CCc3c([nH]c4ccccc34)[C@@](C(=O)OC)(c3cc4c(cc3OC)N(C)[C@H]3[C@@](O)(C(=O)OC)[C@H](OC(C)=O)[C@]5(CC)C=CCN6CC[C@]43[C@@H]65)C2)C1 [VINBLASTINE]
Survivors (Mus musculus [18]): 0 | Survivors (Mus musculus [19]): 0

CC[C@]1(O)C[C@H]2CN(CCc3c([nH]c4ccccc34)[C@@](C(=O)OC)(c3cc4c(cc3OC)N(C=O)[C@H]3[C@@](O)(C(=O)OC)[C@H](OC(C)=O)[C@]5(CC)C=CCN6CC[C@]43[C@@H]65)C2)C1 [VINCRISTINE]
Survivors (Mus musculus [20]): 0 | Survivors (Mus musculus [21]): 0 | ILS at 2.7 mg/kg/day (Mus musculus [22]): 64% | ILS at 6.5 mg/kg/day (Mus musculus [23]): -37% | ILS at 1.5 mg/kg/day (Mus musculus [24]): 12% | Survivors (Mus musculus [25]): 0 | Survivors (Mus musculus [26]): 0 | Survivors (Mus musculus [27]): 0 | ILS at 1 mg/kg/day (Mus musculus [28]): 10.7%

CC[C@]1(O)C[C@@H]2CN(CCc3c([nH]c4ccccc34)[C@@](C(=O)OC)(c3cc4c(cc3OC)N(C)[C@H]3[C@@](O)(C(N)=O)[C@H](O)[C@]5(CC)C=CCN6CC[C@]43[C@@H]65)C2)C1 [VINDESINE]
ILS at 2.5 mg/kg/day (Mus musculus [29]): 19% | Survivors (Mus musculus [30]): 0 | Survivors (Mus musculus [31]): 0 | ILS at 2.5 mg/kg/day (Mus musculus [32]): 150% | ILS at 2 mg/kg/day (Mus musculus [33]): 28% | Survivors (Mus musculus [34]): 0 | Survivors (Mus musculus [35]): 0 | Survivors (Mus musculus [36]): 0 | Survivors (Mus musculus [37]): 0 | ILS at 2 mg/kg/day (Mus musculus [38]): 31%
